# In ChEMBL document CHEMBL3046765, “Subnanomolar inhibitor of cytochrome bc1 complex designed by optimizing interaction with conformationally flexible residues” (J Am Chem Soc, 2010):
# The source made the active and inactive calls. The rule behind the calls is not given here.
# Key:
# Cytochrome b = Cytochrome b (Sus scrofa, UniProt P24964); assay: Inhibition of Sus scrofa (pig) heart cytochrome bc1 complex using succinate and cytochrome c as substrates by spectrophotometric analysis
# [1] = target: Cytochrome b (Sus scrofa) (UniProt P24964); assay: Inhibition of Sus scrofa (pig) heart cytochrome bc1 complex using succinate as substrate at 7.5 to 25 nM by spectropfhotometric analysis
# Sequence of Cytochrome b (Sus scrofa) (P24964 whole entry): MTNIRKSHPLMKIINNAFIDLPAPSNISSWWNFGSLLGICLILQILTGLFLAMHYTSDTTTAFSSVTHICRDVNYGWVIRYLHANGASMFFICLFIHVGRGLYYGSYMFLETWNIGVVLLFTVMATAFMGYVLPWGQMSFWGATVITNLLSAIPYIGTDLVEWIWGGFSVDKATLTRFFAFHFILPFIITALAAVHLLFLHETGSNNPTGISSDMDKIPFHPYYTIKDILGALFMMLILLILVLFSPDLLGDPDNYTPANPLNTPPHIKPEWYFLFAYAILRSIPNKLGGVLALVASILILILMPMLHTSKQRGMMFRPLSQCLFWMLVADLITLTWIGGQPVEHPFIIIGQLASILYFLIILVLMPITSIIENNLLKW
# Sus scrofa [2] = species on record: Sus scrofa; assay: Competitive inhibition of Sus scrofa (pig) heart cytochrome bc1 complex using ubiquinol as substrate
# [3] = target: Cytochrome b (Sus scrofa) (UniProt P24964); assay: Ratio of pyraclostrobin Ki to compound Ki for Sus scrofa (pig) heart cytochrome bc1 complex
# Sus scrofa [4] = species on record: Sus scrofa; assay: Non-competitive inhibition of Sus scrofa (pig) heart cytochrome bc1 complex using cytochrome c as substrate
# Summary of the method: (§1)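 Progress curves at 0–5 nM inhibitor fitted by nonlinear regression for v0, vs, kobs; kobs versus inhibitor gives k+0, k−0; Ki = k−0/k+0. Cytochrome c 4–48 µM varied at fixed inhibitor for mechanism.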
# [5] = target: Cytochrome b (Sus scrofa) (UniProt P24964); assay: Ratio of azoxystobin Ki to compound Ki for Sus scrofa (pig) heart cytochrome bc1 complex
# [6] = target: Succinate-ubiquinone oxidoreductase (Sus scrofa) (UniProt A5GZW8+D0VWV4); assay: Inhibition of Sus scrofa (pig) heart succinate-ubiquinone reductase using succinate and DCIP as substrate by spectrophotometric analysis by spectrophotometric analysis; format: protein-complex assay
# Summary of the method: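 Porcine heart SCR preparation; complex II activity as succinate oxidation by 53 µM DCIP in 100 mM PBS pH 7.4, 0.3 mM EDTA, 20 mM succinate, 23°C, started by enzyme addition. DCIP reduction followed continuously at A600 (ε 21 mM−1cm−1) with varying inhibitor concentrations.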
# [7] = target: T1, Succinate dehydrogenase [ubiquinone] iron-sulfur subunit, mitochondrial (Sus scrofa) (UniProt Q007T0); assay: Inhibition of Sus scrofa (pig) heart succinate-cytochrome c reductase (Electron transport protein complex 2/3) using succinate and cytochrome c as substrate at 1 to 5 nM by spectrophotometric analysis
# T1 sequence (whole entry): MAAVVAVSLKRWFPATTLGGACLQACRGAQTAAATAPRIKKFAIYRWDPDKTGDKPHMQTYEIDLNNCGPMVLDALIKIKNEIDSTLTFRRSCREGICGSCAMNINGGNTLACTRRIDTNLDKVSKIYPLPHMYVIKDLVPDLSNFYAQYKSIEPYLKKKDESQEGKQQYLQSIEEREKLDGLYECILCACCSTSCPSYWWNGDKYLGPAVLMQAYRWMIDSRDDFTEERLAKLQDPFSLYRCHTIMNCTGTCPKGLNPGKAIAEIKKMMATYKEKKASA
# Summary of the method: as §1
# [8] = target: Cytochrome b (Sus scrofa) (UniProt P24964); assay: Ratio of kresoxim-methyl Ki to compound Ki for Sus scrofa (pig) heart cytochrome bc1 complex
# [9] = target: T1, Succinate dehydrogenase [ubiquinone] iron-sulfur subunit, mitochondrial (Sus scrofa); assay: Inhibition of Sus scrofa (pig) heart succinate-cytochrome c reductase (Electron transport protein complex 2/3) using succinate and cytochrome c as substrate by spectrophotometric analysis
# Summary of the method: as §1
# Sequence of Cytochrome b (P24964 whole entry): as the sequence (P24964 whole entry) above
structure (smiles),measurement,setting,value
CO/N=C(/C(=O)OC)c1ccccc1COc1ccccc1C [KRESOXIM-METHYL],Ki,Cytochrome b,160 nM
CO/C=C(/C(=O)OC)c1ccccc1COc1cc(-c2cc(Cl)ccc2O)nn1C,Ki,Cytochrome b,0.57 nM
same,inhibition,[1],Active
same,inhibition,Sus scrofa [2],Active
same,Ratio Ki,[3],5.8
same,inhibition,Sus scrofa [4],Active
same,Ratio Ki,[5],522
same,inhibition,[6],inactive
same,inhibition,[7],Active
same,Ratio Ki,[8],280
CO/C=C(/C(=O)OC)c1ccccc1COc1cc(-c2ccccc2O)nn1C,Ki,Cytochrome b,1.2 nM
same,inhibition,[6],inactive
same,inhibition,[9],Active
CO/N=C(/C(=O)OC)c1ccccc1COc1cc(-c2ccccc2O)nn1C,Ki,Cytochrome b,3.8 nM
same,inhibition,[6],inactive
same,inhibition,[9],Active
CO/C=C(/C(=O)OC)c1ccccc1COc1cc(-c2ccccc2OC)nn1C,Ki,Cytochrome b,29.1 nM
CO/C=C(/C(=O)OC)c1ccccc1COc1cc(-c2ccccc2OCc2ccccc2)nn1C,Ki,Cytochrome b,12.7 nM
CO/C=C(/C(=O)OC)c1ccccc1COc1cc(-c2ccccc2OC(=O)c2ccc(F)cc2)nn1C,Ki,Cytochrome b,97.7 nM
COC(=O)N(OC)c1ccccc1COc1ccn(-c2ccc(Cl)cc2)n1 [PYRACLOSTROBIN],Ki,Cytochrome b,3.3 nM
CO/C=C(/C(=O)OC)c1ccccc1Oc1cc(Oc2ccccc2C#N)ncn1 [AZOXYSTROBIN],Ki,Cytochrome b,298 nM
CO/C=C(/C(=O)OC)c1ccccc1COc1cc(-c2cc(C)ccc2OC)nn1C,Ki,Cytochrome b,19.9 nM
CO/C=C(/C(=O)OC)c1ccccc1COc1cc(-c2cc(C)ccc2O)nn1C,Ki,Cytochrome b,3.1 nM
same,inhibition,[6],inactive
same,inhibition,[9],Active
